M1 PAM parental = nonselective calcium activators in parental CHO-K1 cells, primary screen, counter-screen for M1 PAM project, cell-based, Fluo-8 calcium fluorescence, full deck, 1536-well. ATP EC20; 0% at ATP EC20, 100% at ATP max. 360,000 compounds, 0.02% hits. AID 602247, 2012. activation, % at 3 µM;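 active = activation above the run cutoff, the mean activation of all test compounds plus 3 SD, cut at about 40% in these data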;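 also: peak over basal fluorescence ratio in a 140 s read after ATP addition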
M1 ag parental = counter-screen for M1 agonists: effect in parental CHO-K1 cells. Fluo-8 calcium fluorescence; scaled to maximal ATP response, vehicle zero. activation, % at 3 µM. 360,000 compounds, 0.48% hits; in the data active = activation above about 15%;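 also: untransfected CHO-K1 host cells lacking M1 receptor as counterscreen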
CHO-K1 Ca antag = counter-screen for M1 antagonists: effect in parental CHO-K1 cells. inhibition, % at 3 µM. 360,000 compounds, 0.6% hits. ATP-induced calcium, Fluo-8 fluorescence. AID 602250;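 active = inhibition above a per-plate cutoff, the plate's mean sample inhibition plus 3 SD, cut at about 24% in these data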;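 also: 0% = DMSO plus EC80 ATP and 100% = DMSO alone without ATP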
OX1R antag-1 = OX1R (HCRTR1) antagonists, primary screen, fluorescence, CHO/OX1R cells, Fluo-8 calcium, orexin A | 330,000 compounds, 0.43% hits | inhibition, % at 5 µM | Fluo-8 calcium fluorescence;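 active = inhibition above its plate's threshold, mean inhibition of all tested compounds on the plate plus 3 SD, cut at about 37% in these data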;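 also: 0% = orexin A challenge wells and 100% = SB-334867-A antagonist wells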
Target sequence (O43613 whole entry, looked up): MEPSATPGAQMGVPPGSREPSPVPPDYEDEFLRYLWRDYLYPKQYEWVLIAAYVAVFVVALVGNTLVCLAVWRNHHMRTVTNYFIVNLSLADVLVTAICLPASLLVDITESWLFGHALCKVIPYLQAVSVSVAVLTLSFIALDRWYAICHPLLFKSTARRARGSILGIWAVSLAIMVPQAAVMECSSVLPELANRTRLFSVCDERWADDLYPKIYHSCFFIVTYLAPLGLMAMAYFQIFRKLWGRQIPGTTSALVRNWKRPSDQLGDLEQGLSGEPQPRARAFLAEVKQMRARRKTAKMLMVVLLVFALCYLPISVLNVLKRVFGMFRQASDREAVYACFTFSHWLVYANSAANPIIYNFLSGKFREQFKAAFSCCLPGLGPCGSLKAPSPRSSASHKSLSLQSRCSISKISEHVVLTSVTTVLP
CHO parental Ca = ATP-evoked calcium signal inhibitors, parental CHO, primary screen, counter-screen for OX1R antagonist project, cell-based, fluorescence, Fluo-8 calcium dye; parental CHO-K1, ATP-induced calcium, Fluo-8 fluorescence; inhibition, % at 5.6 µM; 330,000 compounds, 0.63% hits; AID 463079, 2010;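 active = inhibition above that plate's mean sample inhibition plus 3 SD, cut at about 26% in these data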;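 also: 0% = ATP-challenged DMSO wells and 100% = DMSO wells without ATP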
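Test system: untransfected parental CHO cell line; also added: ATP stimulus; dosing: 5.6 µM, single dose; signal: calcium-sensitive Fluo-8 fluorescence; measure: percent inhibition of ATP-evoked calcium rise, normalized to controls; benchmarks: low control ATP plus DMSO, high control DMSO only; replication: one well per compound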
OX1R antag-2 = antagonists of human orexin 1 receptor (OX1R). Orexin/Hypocretin receptor type 1 (Homo sapiens), O43613. OX1R-expressing cells, FRET antagonist read-out. inhibition, % at 6.6 µM. 330,000 compounds, 1.8% hits. AID 485270, 2010; in the data active = inhibition mostly above about 38%, no sharp cut-off; inactive = mostly below about 40%;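 also: 0% = agonist challenge alone and 100% = reference antagonist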
OX1R HTRF conf = OX1R (HCRTR1) antagonists, confirmation, cell-based, HTRF; shares compounds with OX1R antag-2; 1,800 compounds, 49% hits; AID 492964, 2010; OX1R-expressing cells, HTRF antagonist assay; inhibition, % at 6.6 µM; in the data active = inhibition above about 55%;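 also: CHO cells expressing OX1R stimulated with orexin A at about EC80; 0% = agonist challenge alone and 100% = reference antagonist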
CHO-K1 HTRF cnt = signal inhibition in parental CHO-K1 cells, counter-screen for OX1R antagonist project, cell-based, HTRF | shares compounds with OX1R antag-2 | HTRF counterscreen | inhibition, % at 6.6 µM | 1,800 compounds, 48% hits | AID 493232, 2011; in the data active = inhibition above about 17%;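 also: 0% = agonist challenge with vehicle and 100% = vehicle alone without agonist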
* hit, by the source's call; . = no result shown. Only some compounds are listed: those with a hit (about 2.9% of all), similar ones and a draw of the others.

SMILES	M1 PAM parental	M1 ag parental	CHO-K1 Ca antag	OX1R antag-1	CHO parental Ca	OX1R antag-2	OX1R HTRF conf	CHO-K1 HTRF cnt
Cc1ccc(Cl)cc1N1C(=O)CC(Sc2ccccc2N)C1=O (stereo not drawn)	12	1	0	.	.	.	.	.
O=C(NCc1ccco1)Nc1ccc2nsnc2c1	-3	0	-1	-15	-3	96*	25	1
C=CCn1cc(/C=C/c2cc[n+](C)cc2)c2ccccc21	17	7	-4	8	0	87*	33	33*
COc1ccc(-c2nnn(CC(=O)N(CC(=O)NC3CCCC3)c3ccccc3F)n2)cc1OC	5	1	-10	-6	-26	14	.	.
CC(=O)Nc1ccc(/C=C/c2ccc3cccc([N+](=O)[O-])c3n2)cc1	2	3	-5	8	-15	87*	62*	10
COC(=O)c1ccc2c(c1O)C(=O)c1ccccc1C2=O	10	0	-7	-18	-22	59	.	.
Cc1ccc(C(=O)N2CC(C)SC2=Nc2cccc(S(=O)(=O)N(C)C)c2)cc1 (stereo not drawn)	16	3	-5	-21	-12	11	.	.
Cc1ccc(S(=O)(=O)Cc2ccc(C(=O)N3CCN(c4cc(C)ccc4C)CC3)o2)cc1	9	0	-3	-16	-9	-2	.	.
COC(=O)CCCNc1ncccc1[N+](=O)[O-]	8	0	12	-11	-7	97*	39	39*
Cc1cc(O)c(-c2cc(O)c(C)cc2O)cc1O	0	1	-5	-8	2	8	.	.
CCN(CC)CCNc1cc(C)nc2c1C(=O)C(=O)C=C2N1CCCCC1	13	1	-12	-20	-18	83*	47	76*
O=[N+]([O-])c1ccc2c(c1N1CCCCC1)=NC1(CCCCC1)[N+]=2[O-]	13	1	-7	-29	-8	77*	49	77*
O=C(NCc1ccccc1)c1onc(CS(=O)(=O)c2ccccn2)c1C(=O)NCc1ccccc1	7	0	-8	0	-16	8	.	.
COc1ccc(Nc2ncnc3c2oc2ccccc23)cc1	28	1	-16	-8	-9	83*	62*	11
Cc1ccc(-c2ccccc2NC(=O)CS(=O)CC(=O)Nc2ccc(C)c(Cl)c2)o1 (stereo not drawn)	3	2	5	11	6	82*	43	7
CC1(C(=O)NS(=O)(=O)c2cccc(Cl)c2)CCN1C(=O)c1cccc2ccccc12 (stereo not drawn)	-3	0	-4	.	.	.	.	.
O=C(NC1CCN(C(=O)c2cccc([N+](=O)[O-])c2)CC1)c1ccccc1	6	0	-13	-6	-5	3	.	.
O=C(Nc1ccc2c(c1)OCO2)c1ccc2sc([C@@H]3O[C@H](CO)[C@H](O)[C@H](O)[C@H]3O)nc2c1	11	0	-10	.	.	.	.	.
N/C(=N\OC(=O)c1ccc(Cl)c(Cl)c1)c1ccccn1	-2	0	-27	-27	-8	18	.	.
CC(=O)Nc1ccc2c(c1)c1ccccc1n2C(C)=O	10	1	0	0	-12	78*	71*	14
O=S(=O)(Nc1ccc2cn[nH]c2c1)c1ccc(Cl)cc1	-5	5	-5	-1	-8	11	.	.
O=C1c2ccc([N+](=O)[O-])cc2C(=O)N1c1ccc([N+](=O)[O-])cn1	-26	0	15	2	12	95*	41	63*
CCN1C(=O)[C@@H]2[C@@H](c3ccc(-c4ccc(F)cc4)c(OC)c3)N3CCCC[C@@]3(C(=O)OC)[C@@H]2C1=O	11	0	-13	-6	-41	82*	42	-3
CC(=O)Nc1ccc(NC(=O)C(C)OC(=O)CCCOc2ccc(Cl)c(C)c2)cc1 (stereo not drawn)	-13	6	2	20	-6	85*	78*	6
CCN1C(=O)/C(=C/N(C(C)=O)c2ccccc2)N(c2ccccc2)C1=S	-4	0	-4	-12	-18	82*	28	16
SMILES	M1 PAM parental	M1 ag parental	CHO-K1 Ca antag	OX1R antag-1	CHO parental Ca	OX1R antag-2	OX1R HTRF conf	CHO-K1 HTRF cnt
Cc1ccc(S(=O)(=O)N2C[C@H]3C(=O)C[C@@H](c4ccc(Cl)cc4)N(S(=O)(=O)c4ccc(C)cc4)[C@H]3C[C@H]2c2ccccc2)cc1	9	1	5	.	.	.	.	.
CCn1c2ccccc2c2cc(NC(=O)c3ccco3)ccc21	21	1	-15	18	-24	77*	52	16
CCCNC(=O)c1nc(C)n(-c2ccc([N+](=O)[O-])cc2)n1	-11	-1	9	-8	-9	137*	71*	52*
O=c1ccnc(Sc2ncccc2[N+](=O)[O-])[nH]1	19	0	-9	-30	-1	92*	49	47*
COC(=O)c1c(C)oc2ccc(N(C(=O)c3ccncc3)S(=O)(=O)c3ccccc3)cc12	13	4	3	18	4	18	.	.
Cc1cc(C)n2nc(C(=O)N/N=C/c3ccccc3C)nc2n1	-3	0	1	2	0	16	.	.
CNC(=O)c1ccsc1NC(=O)CCS(=O)(=O)c1ccccc1	-16	1	4	-9	2	7	.	.
Cc1c(C(=O)NN)nn(-c2ccc(Cl)cc2)c(=O)c1C#N	8	0	-8	-4	-4	32	.	.
CCOc1ccc(OCC(=O)c2c(O)c3ccccc3oc2=O)cc1	17	1	-12	-8	5	79*	16	-11
O=C(Cn1cccc1C(=O)c1ccccc1)NCCC1=CCCCC1	8	0	-15	-36	-15	98*	23	2
CCOC(=O)C=C(C(=O)OCC)C(=O)OCC	21	0	-20	.	.	.	.	.
Cc1ccc(C(=O)/C=C2\NCCNC2=O)cc1	16	0	-9	-17	-9	69	.	.
CCn1cc(/C=C(\NC(=O)c2ccccc2)C(=O)NCCCn2ccnc2)c2ccccc21	8	0	-3	.	.	.	.	.
O=C1CCC(c2ccccc2)N1c1ccccc1 (stereo not drawn)	22	1	-6	.	.	.	.	.
O=c1oc2ccccc2n1CCn1c2ccccc2c2nc3ccccc3nc21	-1	1	-2	-13	-18	50	.	.

Bioassay records (PubChem)
